Measurements of several laboratories.
Protocols differ between the studies behind these lines. Values after ≈ are worked out from the molar mass of the structure shown.
Organism: Staphylococcus epidermidis
Observed: microbial growth

| Compound | assay | test system | conditions | quantity | value |
| --- | --- | --- | --- | --- | --- |
| CNC(C)C1CCC(N)C(OC2C(N)CC(N)C(OC3OCC(C)(O)C(NC)C3O)C2O)O1 (stereo not shown) | broth dilution | – | – | MIC | 1 µg/mL (≈ 2.09 µM) |
| Cc1ccc2[nH]nc(-c3nnc(Nc4ccc(C)c(C)c4)s3)c2c1 | – | ATCC12228 | – | MIC | 172 µg/mL (≈ 512 µM) |
| CCn1cc(C(=O)O)c(=O)c2cc(F)c(N3CCNCC3)cc21 | – | – | clinical isolate | MIC | 0.2 µg/mL (≈ 0.626 µM) |
| CC[C@H]1OC(=O)[C@H](C)[C@@H](O[C@H]2C[C@@](C)(OC)[C@@H](O)[C@H](C)O2)[C@H](C)[C@@H](O[C@@H]2O[C@H](C)C[C@H](N(C)C)[C@H]2O)[C@](C)(O)C[C@@H](C)/C(=N\OCOCCOC)[C@H](C)[C@@H](O)[C@]1(C)O | – | MRSE | clinical isolate | MIC90 | > 128 µg/mL |
| Cc1ccc2[nH]nc(-c3nnc(Nc4ccc(Cl)c(Cl)c4)s3)c2c1 | – | ATCC12228 | – | MIC | 187 µg/mL (≈ 498 µM) |
| Cc1c2c(nn1C)CSCc1cc(n(C)n1)CSc1cc(c3ccccc3c1)OCCCc1c(C(=O)O)n(C)c3c-2c(Cl)ccc13 | broth dilution | – | clinical isolate | MIC50 | 12.5 µM |
| CN[C@H](CC(C)C)C(=O)N[C@H]1C(=O)N[C@@H](CC(N)=O)C(=O)N[C@H]2C(=O)N[C@H]3C(=O)N[C@H](C(=O)N[C@H](C(=O)O)c4cc(O)cc(O)c4-c4cc3ccc4O)[C@H](O)c3ccc(c(Cl)c3)Oc3cc2cc(c3O[C@@H]2O[C@H](CO)[C@@H](O)[C@H](O)[C@H]2O[C@H]2C[C@](C)(N)[C@H](O)[C@H](C)O2)Oc2ccc(cc2Cl)[C@H]1O | broth dilution | – | clinical isolate | MIC50 | 1 µg/mL |
| CN[C@H](CC(C)C)C(=O)N[C@H]1C(=O)N[C@@H](CC(N)=O)C(=O)N[C@H]2C(=O)N[C@H]3C(=O)N[C@H](C(=O)N[C@H](C(=O)O)c4cc(O)cc(O)c4-c4cc3ccc4O)[C@H](O)c3ccc(c(Cl)c3)Oc3cc2cc(c3O[C@@H]2O[C@H](CO)[C@@H](O)[C@H](O)[C@H]2O[C@H]2C[C@](C)(N)[C@H](O)[C@H](C)O2)Oc2ccc(cc2Cl)[C@H]1O | – | – | clinical isolate | MIC | 0.78 µg/mL (≈ 0.538 µM) |
| C=C[C@]1(C)C[C@@H](OC(=O)CS[C@@H]2C[C@H]3CC[C@@H](C2)N3C)[C@]2(C)[C@H](C)CC[C@]3(CCC(=O)[C@H]32)[C@@H](C)[C@@H]1O | – | – | clinical isolate | MIC90 | 0.0625 µg/mL (≈ 0.121 µM) |
| Cc1ccc2[nH]nc(-c3nnc(Nc4ccc(F)cc4Cl)s3)c2c1 | – | ATCC12228 | – | MIC | 118 µg/mL (≈ 328 µM) |
